Experimental findings from PubChem BioAssay are described below.

The source made the active and inactive calls.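 The calls were made as follows, unless noted: active = viability loss from added drug above about 55%, and viability with drug at most 40%, in both replicates (limit read from the data, passing the limit was not always enough); inconclusive = both conditions met in only one replicate; inactive = neither replicate meets both conditions.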

Assay [1] in a line: Her2 expression decrease, cell viability multiplex – SKBR3 breast tumor cells, AlphaScreen, ATP viability, primary screen (AID 461;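 active = Her2 level under about 52% in both replicate screens, with viability over 70% of control, limit read from the data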;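 as to Her2 level: lower value means less Her2 protein in the cells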;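 as to viability: percent of carrier control wells set as 100% viability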). To be noted: SKBR3 Her2 protein level, 18-24 h, measured here: SKBR3 viability, ATP luminescence, at 10 µM.
Assay [2] deals with Receptor tyrosine-protein kinase erbB-2 (Homo sapiens) (UniProt P04626). The assay is described as above. Particulars: 18-24 h, at 10 µM, stronger effect = lower value.
Receptor tyrosine-protein kinase erbB-2 (Homo sapiens), sequence (P04626 whole entry, looked up): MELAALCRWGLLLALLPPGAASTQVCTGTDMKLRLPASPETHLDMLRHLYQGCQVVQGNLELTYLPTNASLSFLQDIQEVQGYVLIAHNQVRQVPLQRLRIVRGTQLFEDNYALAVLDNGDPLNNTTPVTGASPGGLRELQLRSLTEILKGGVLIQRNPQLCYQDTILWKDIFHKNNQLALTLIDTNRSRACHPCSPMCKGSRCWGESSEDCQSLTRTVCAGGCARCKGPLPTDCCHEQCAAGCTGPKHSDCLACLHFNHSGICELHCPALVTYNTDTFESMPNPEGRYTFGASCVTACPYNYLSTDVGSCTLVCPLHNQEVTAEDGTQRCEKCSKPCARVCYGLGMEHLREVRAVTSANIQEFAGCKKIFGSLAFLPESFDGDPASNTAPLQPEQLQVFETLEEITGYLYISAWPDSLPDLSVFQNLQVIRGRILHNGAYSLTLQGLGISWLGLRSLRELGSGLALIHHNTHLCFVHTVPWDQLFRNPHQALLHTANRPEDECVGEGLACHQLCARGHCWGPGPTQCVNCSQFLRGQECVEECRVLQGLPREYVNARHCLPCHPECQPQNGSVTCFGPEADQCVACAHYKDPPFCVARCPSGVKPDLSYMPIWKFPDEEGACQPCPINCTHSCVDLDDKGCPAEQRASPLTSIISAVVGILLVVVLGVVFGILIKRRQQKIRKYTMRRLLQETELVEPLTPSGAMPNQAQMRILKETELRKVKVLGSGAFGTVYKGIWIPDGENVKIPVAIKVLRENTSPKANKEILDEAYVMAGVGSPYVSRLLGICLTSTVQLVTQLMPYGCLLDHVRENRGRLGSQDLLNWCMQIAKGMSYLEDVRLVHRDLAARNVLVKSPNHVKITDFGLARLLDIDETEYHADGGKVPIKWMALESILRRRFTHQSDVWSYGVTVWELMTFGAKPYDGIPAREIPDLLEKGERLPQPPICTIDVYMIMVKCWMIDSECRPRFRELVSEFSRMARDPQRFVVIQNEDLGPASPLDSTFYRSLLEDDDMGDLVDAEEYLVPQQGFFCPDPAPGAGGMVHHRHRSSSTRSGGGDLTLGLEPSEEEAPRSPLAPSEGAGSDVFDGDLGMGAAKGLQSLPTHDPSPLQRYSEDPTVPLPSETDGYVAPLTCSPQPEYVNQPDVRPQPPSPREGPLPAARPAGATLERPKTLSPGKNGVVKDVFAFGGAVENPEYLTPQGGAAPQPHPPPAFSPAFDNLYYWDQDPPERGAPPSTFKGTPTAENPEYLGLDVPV
The nature of assay [3]: reduced viability of SK-BR-3 breast cancer cells – cell-based, 24 h, human, pilot screen (AID 572;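 active = viability at or below 10% of carrier control in both of two separate runs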;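 also: compound exposure lasted between 18 and 24 h rather than exactly 24 h; 100% = carrier-treated control wells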). To be noted: SK-BR-3 viability, CellTiter-Glo luminescence, at 10 µM, stronger effect = lower value.
Assay [4] in a line: HUVEC growth inhibition – cell-based, human, primary screen (AID 575;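 active = viability at or below 30% in both replicate assays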;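 also: 100% = median of untreated cell wells with 0.1% DMSO on each plate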). Particulars: HUVEC proliferation, CellTiter-Glo luminescence, 72 h; at 10 µM; stronger effect = lower value. In short, it runs like this: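 Material: primary human umbilical vein endothelial cells / Schedule: 72 h exposure, 37 °C, 5% CO2, 30 min RT equilibration / Signal: ATP-based CellTiter-Glo luminescent read / Read-out basis: percent of median DMSO-control luminescence / Control set: 32 DMSO-only cell-control wells (high), 32 MePR drug-control wells (low) per plate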

Assay [5] can be described thus: H69AR cell proliferation blockers – human, duplicate replicates, primary screen (AID 580;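 active = viability at or under a set limit in both replicates, limit being median viability minus 3 SD, cut at about 48% in these data, passing the limit was not always enough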;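 also: 100% = mean luminescence of untreated wells and 0% = no signal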). Particulars: H69AR lung tumor cells viability, ATP luminescence, 72 h; at 10 µM; stronger effect = lower value.
The nature of assay [6]: MRP1 drug-resistance reversers in H69AR cells – cell-based, doxorubicin co-treatment, pilot screen (AID 601). To be noted: CellTiter-Glo, 72 h, at 10 µM; for differential viability (reversal): stronger effect = higher value.
A short description of assay [7]: yeast transport mutant growth inhibition pilot in 384-well plates, post-Golgi transport modulator project (AID 636; in the data active = inhibition above about 31%). Particulars: absorbance 615 nm, about 18 h, stronger effect = higher value.
Assay [8] in a line: growth suppression of yeast trafficking mutant, preliminary HTS, modulators of trafficking downstream of Golgi apparatus project, 1536-format plate, OD 615 nm (AID 637; in the data active = inhibition above about 30%). To be noted: yeast transport mutant growth, absorbance 615 nm, 18 h; stronger effect = higher value.
The mark [9] stands for this setting: H69AR cells + 2 uM doxorubicin, measured here: viability with 2 uM doxorubicin, stronger effect = lower value.
The mark [10] stands for this setting: H69AR cells, compound alone cytotoxicity.

On to `CCOC(=O)c1ccc2nc(C)c3c(c2c1)OC(C)C3` (stereo not given), for which the viability in assay [1] is 92%; in assay [3] it was 92% (inactive); in assay [4] it was 97.1% (inactive); in assay [5], 87.9% (inactive); in assay [6] (setting [9]), 76.9%; in assay [6] (setting [10]), 87.9%. Moreover, the Her2 level in assay [2] was 124% (inactive). For the same molecule, the differential viability (reversal) in assay [6] (H69AR cells + 2 uM doxorubicin) is 11% (inactive). Also, the results for the inhibition in assay [7] and in assay [8] were -2.6% (inactive) and -5.67% (inactive), respectively.

Consider `O=C(COC(=O)CCC(=O)c1cccs1)NCc1ccco1`, for which the viability in assay [1] is 98%; in assay [3] it was 98% (inactive); in assay [4] it was 89.3% (inactive); in assay [5] it was 79.8% (inactive); in assay [6] (setting [9]), 77.3%; in assay [6] (setting [10]), 79.8%. Also, in assay [2], the Her2 level was 109% (inactive). Besides, the differential viability (reversal) in assay [6] (H69AR cells + 2 uM doxorubicin) is 2.55% (inactive). The figures for the inhibition in assay [7] and in assay [8] were -3.59% (inactive) and -1.5% (inactive), respectively.

On to `Cc1cc(NS(=O)(=O)c2ccc(Nc3nc(-c4sc(N)nc4C)cs3)cc2)no1`, for which the viability in assay [1] is 104%; in assay [3], 104% (inactive); in assay [4], 75.5% (inactive); in assay [5], 98% (inactive); in assay [6] (setting [9]), 88.8%; in assay [6] (setting [10]), 98%. Also, in assay [2], the Her2 level is 116% (inactive). Further, the differential viability (reversal) in assay [6] (H69AR cells + 2 uM doxorubicin) is 9.14% (inactive). The inhibition in assay [7] is -4.08% (inactive); in assay [8] it was -4% (inactive).

As for `O=C(CN(c1ccc(F)cc1)S(=O)(=O)c1ccc2c(c1)OCCO2)Nc1ccc2c(c1)OCO2`, the viability in assay [1] was 83%; in assay [3], 83% (inactive); in assay [4], 91.3% (inactive); in assay [5], 99.8% (inactive); in assay [6] (setting [9]) it was 95.2%; in assay [6] (setting [10]), 99.8%. For the same molecule, the Her2 level in assay [2] was 89.5% (inactive). Besides, in assay [6] (H69AR cells + 2 uM doxorubicin), the differential viability (reversal) is 4.63% (inactive). The inhibition in assay [7] is 0.8% (inactive); in assay [8] it was 4.03% (inactive).

For `CCOc1ccc(-n2c(C)nc3c(cnn3-c3ccc(Cl)cc3)c2=O)cc1`, the viability was 95% in assay [1]; 95% (inactive) in assay [3]; 80.3% (inactive) in assay [4]; 80.7% (inactive) in assay [5]; 86.8% in assay [6] (setting [9]); 80.7% in assay [6] (setting [10]). Also, in assay [2], the Her2 level was 99.5% (inactive). In assay [6] (H69AR cells + 2 uM doxorubicin), the differential viability (reversal) was -6.13% (inactive). The values for the inhibition in assay [7] and in assay [8] were -0.39% (inactive) and -3.06% (inactive), respectively.

For the molecule `CCN(Cc1nc2ccccc2c(=O)[nH]1)Cc1nc2cc(OC)c(OC)cc2c(=O)[nH]1`, the viability was 88.5% in assay [1]; 88.5% (inactive) in assay [3]; 99.5% (inactive) in assay [4]; 89.8% (inactive) in assay [5]; 92.1% in assay [6] (setting [9]); 89.8% in assay [6] (setting [10]). The Her2 level in assay [2] is 114% (inactive). In addition, the differential viability (reversal) in assay [6] (H69AR cells + 2 uM doxorubicin) is -2.33% (inactive). Also, the inhibition is 0.54% (inactive) in assay [7] and 9.83% (inactive) in assay [8].

As for `O=C(Nc1ccc2c(c1)OCO2)c1nn(-c2ccccc2)c(=O)c2ccccc12`, the viability is 108% in assay [1]; 108% (inactive) in assay [3]; 72.8% (inactive) in assay [4]; 74.7% (inactive) in assay [5]; 79.4% in assay [6] (setting [9]); 74.7% in assay [6] (setting [10]). In addition, in assay [2], the Her2 level was 81% (inactive). The differential viability (reversal) in assay [6] (H69AR cells + 2 uM doxorubicin) is -4.67% (inactive). In addition, the inhibition in assay [7] was -1.43% (inactive); in assay [8] it was 1.75% (inactive).

Consider `Cn1cnnc1SCC(=O)Nc1ccccc1Sc1ccccc1`, for which the viability in assay [1] was 107%; in assay [3], 107% (inactive); in assay [4], 113% (inactive); in assay [5] it was 98.8% (inactive); in assay [6] (setting [9]), 90.4%; in assay [6] (setting [10]), 98.8%. Also, in assay [2], the Her2 level was 91.5% (inactive). In addition, the differential viability (reversal) in assay [6] (H69AR cells + 2 uM doxorubicin) is 8.32% (inactive). The inhibition in assay [7] is -8.24% (inactive); in assay [8] it was 4.67% (inactive).

`CC1=Nn2c(nnc2-c2ccccn2)SC1`: the viability in assay [1] was 94%; in assay [3], 94% (inactive); in assay [4] it was 88.7% (inactive); in assay [5], 99.5% (inactive); in assay [6] (setting [9]), 88.2%; in assay [6] (setting [10]) it was 99.5%. The Her2 level in assay [2] is 104% (inactive). Besides, the differential viability (reversal) in assay [6] (H69AR cells + 2 uM doxorubicin) is 11.3% (inactive). The inhibition was -4.4% (inactive) in assay [7] and -1.9% (inactive) in assay [8].

Take `CCN(CC)S(=O)(=O)c1ccc(S(=O)(=O)N(Cc2ccccn2)Cc2ccco2)cc1`: the viability in assay [1] is 94%; in assay [3], 94% (inactive); in assay [4] it was 90.6% (inactive); in assay [5] it was 91% (inactive); in assay [6] (setting [9]) it was 91.2%; in assay [6] (setting [10]) it was 91%. The Her2 level in assay [2] was 94.5% (inactive). Further, in assay [6] (H69AR cells + 2 uM doxorubicin), the differential viability (reversal) is -0.185% (inactive). The inhibition in assay [7] is -2.03% (inactive); in assay [8], 3.02% (inactive).

In the case of `CCOC(=O)c1cccc(NC(=O)c2ccco2)c1`, the viability in assay [1] was 95.5%; in assay [3], 95.5% (inactive); in assay [4] it was 114% (inactive); in assay [5] it was 91.9% (inactive); in assay [6] (setting [9]) it was 88.1%; in assay [6] (setting [10]), 91.9%. Further, the Her2 level in assay [2] was 92.5% (inactive). The differential viability (reversal) in assay [6] (H69AR cells + 2 uM doxorubicin) was 3.72% (inactive). The inhibition in assay [7] was -0.77% (inactive); in assay [8] it was -1.17% (inactive).

Turning to `Fc1cccc2sc(N3CCOCC3)nc12`, the viability in assay [1] is 93.5%; in assay [3] it was 93.5% (inactive); in assay [4], 83.9% (inactive); in assay [5], 96.8% (inactive); in assay [6] (setting [9]), 81.4%; in assay [6] (setting [10]), 96.8%. Also, the Her2 level in assay [2] was 80.5% (inactive). The differential viability (reversal) in assay [6] (H69AR cells + 2 uM doxorubicin) is 15.4% (inactive). Moreover, the inhibition in assay [7] is -4.87% (inactive); in assay [8] it was 5.17% (inactive).

In the case of `Cn1nnnc1SCc1cn2cccnc2n1`, the viability was 112% in assay [1]; 112% (inactive) in assay [3]; 101% (inactive) in assay [4]; 89.3% (inactive) in assay [5]; 89.4% in assay [6] (setting [9]); 89.3% in assay [6] (setting [10]). In addition, in assay [2], the Her2 level is 90.5% (inactive). In assay [6] (H69AR cells + 2 uM doxorubicin), the differential viability (reversal) is -0.09% (inactive). The inhibition is -5.33% (inactive) in assay [7] and -3.33% (inactive) in assay [8].

In the case of `O=C(Nc1ccc2c(c1)OCCO2)C1CCCN1S(=O)(=O)c1cccc2cccnc12` (stereo not given), the viability in assay [1] is 92%; in assay [3], 92% (inactive); in assay [4] it was 100% (inactive); in assay [5] it was 96.8% (inactive); in assay [6] (setting [9]), 82.3%; in assay [6] (setting [10]), 96.8%. In addition, in assay [2], the Her2 level was 100% (inactive). For the same molecule, in assay [6] (H69AR cells + 2 uM doxorubicin), the differential viability (reversal) is 14.4% (inactive). Moreover, the inhibition in assay [7] was -1.33% (inactive); in assay [8] it was -0.98% (inactive).

On to `COc1cc(-c2noc(-c3cccc(Cl)c3)n2)cc(OC)c1OC`, for which the viability in assay [1] is 92.5%; in assay [3], 92.5% (inactive); in assay [4], 68% (inactive); in assay [5], 80.5% (inactive); in assay [6] (setting [9]), 90.6%; in assay [6] (setting [10]) it was 80.5%. In assay [2], the Her2 level is 86% (inactive). In addition, in assay [6] (H69AR cells + 2 uM doxorubicin), the differential viability (reversal) is -10.1% (inactive). In addition, the inhibition is -5.73% (inactive) in assay [7] and 0.97% (inactive) in assay [8].

Take `CC1(C)OC(=O)C(=CNc2ccccc2F)C(=O)O1`: the viability is 102% in assay [1]; 102% (inactive) in assay [3]; 97.6% (inactive) in assay [4]; 91.2% (inactive) in assay [5]; 92.4% in assay [6] (setting [9]); 91.2% in assay [6] (setting [10]). In addition, in assay [2], the Her2 level was 83.5% (inactive). The differential viability (reversal) in assay [6] (H69AR cells + 2 uM doxorubicin) was -1.11% (inactive). Moreover, the inhibition was -2.99% (inactive) in assay [7] and 2.06% (inactive) in assay [8].
